The text below walks through data of ChEMBL document CHEMBL5154735, “Interaction of A3 adenosine receptor ligands with the human multidrug transporter ABCG2” (Eur J Med Chem, 2022).

SMILES strings stand for the structures.

A word on the inhibition: it is the drop in the measured response relative to a control, in per cent. A word on the EC50: it is the concentration needed to bring the measured effect to its halfway point. Low values mean an effect from little substance, high ones a need for much substance. Usually Ki stands for a measure of affinity in units of concentration, obtained from inhibition or displacement. A high value points to lower affinity. For orientation: IC50 means the concentration that inhibits the measured activity by half.

Series [1] deals with T1, ABCG2 (Homo sapiens, UniProt Q9UNQ0).
T1 sequence (Q9UNQ0 whole entry): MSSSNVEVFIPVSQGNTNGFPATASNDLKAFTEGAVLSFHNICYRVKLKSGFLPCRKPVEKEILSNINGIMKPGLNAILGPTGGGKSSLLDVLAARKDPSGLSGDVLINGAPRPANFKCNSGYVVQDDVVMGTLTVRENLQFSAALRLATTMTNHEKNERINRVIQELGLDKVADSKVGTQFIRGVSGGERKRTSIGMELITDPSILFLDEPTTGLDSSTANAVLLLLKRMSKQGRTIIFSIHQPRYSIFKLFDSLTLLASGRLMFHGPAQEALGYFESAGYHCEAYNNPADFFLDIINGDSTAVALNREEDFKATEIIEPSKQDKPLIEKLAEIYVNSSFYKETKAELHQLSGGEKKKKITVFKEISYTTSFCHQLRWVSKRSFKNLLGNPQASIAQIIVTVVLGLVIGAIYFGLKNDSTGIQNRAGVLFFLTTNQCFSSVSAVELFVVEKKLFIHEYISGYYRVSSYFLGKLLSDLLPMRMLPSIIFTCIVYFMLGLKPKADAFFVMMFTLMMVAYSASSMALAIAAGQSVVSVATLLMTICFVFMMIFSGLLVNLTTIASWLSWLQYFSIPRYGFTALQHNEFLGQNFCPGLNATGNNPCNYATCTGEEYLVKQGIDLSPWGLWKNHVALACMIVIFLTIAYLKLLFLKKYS
The experiment in a line: Inhibition of human ABCG2-mediated ATPase activity preincubated for 2 mins followed by ATP addition at 10 uM and measured after 20 mins by colorimetric assay relative to control. The procedure, abridged:
(§1)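 Total membrane vesicles from High-Five insect cells expressing human ABCG2 (hypotonic lysis, differential centrifugation), 10 μg protein/tube, in MES-Tris pH 6.8 buffer with KCl, MgCl2, NaN3, EGTA, ouabain, DTT. Compound in DMSO added ± sodium orthovanadate (0.3 mM), DMSO control. Preincubated 2 min at 37°C, then 5 mM ATP, 20 min. SDS stop, Pi measured colorimetrically. Three independent experiments in duplicate, mean ± SE.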

Series [2] concerns the target T1, ABCG2. Nature of the series: Effect on human ABCG2 transporter preincubated for 2 mins followed by ATP addition assessed as basal ATPase activity at 2.5 uM and measured after 20 mins by colorimetric assay relative to control. To be noted: read-out: Activity. The procedure, abridged: as §1
Series [3] has as its target T1, ABCG2. Nature of the series: Effect on human ABCG2 transporter preincubated for 2 mins followed by ATP addition assessed as basal ATPase activity at 10 uM and measured after 20 mins by colorimetric assay relative to control. To be noted: read-out: Activity. The procedure, abridged:
as §1

Series [4] concerns the target T1, ABCG2. Nature of the series: Activation of human ABCG2-mediated ATPase activity preincubated for 2 mins followed by ATP addition at 2.5 uM and measured after 20 mins by colorimetric assay relative to control. To be noted: read-out: Activity. The procedure, abridged: as §1
Series [5] concerns the target T1, ABCG2. The experiment in a line: Inhibition of human ABCG2 in human R5 cells assessed as inhibition of mitoxantrone efflux at 10 uM measured by flow cytometric analysis relative to control. In kind it is cell-based. As to conditions: probe mitoxantrone. The procedure, abridged: (§2)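 HEK293 cells transfected with full-length ABCG2 (R-5) or empty pcDNA vector, grown in MEM with 10% FBS and 2 mg/ml G418. Cells incubated in IMDM with 5% FBS, 5 μM mitoxantrone (final) ± compound, 37°C for 45 min. Washed in cold IMDM, resuspended in cold PBS with 1% BSA, read by flow cytometry.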

The target in series [6] is T1, ABCG2. The experiment in a line: Activation of human ABCG2-mediated ATPase activity preincubated for 2 mins followed by ATP addition at 10 uM and measured after 20 mins by colorimetric assay relative to control. To be noted: read-out: Activity. The procedure, abridged: as §1
Series [7] has as its target T2, Broad substrate specificity ATP-binding cassette transporter ABCG2 (Homo sapiens, UniProt Q9UNQ0).
T2 sequence (Q9UNQ0 whole entry): T1 sequence (Q9UNQ0 whole entry)
Nature of the series: Activation of human ABCG2-mediated ATPase activity preincubated for 2 mins followed by ATP addition and measured after 20 mins by colorimetric assay. The essentials:
as §1

The target in series [8] is T3, Adenosine receptor A3 (Homo sapiens, UniProt P0DMS8).
T3 sequence (P0DMS8 whole entry): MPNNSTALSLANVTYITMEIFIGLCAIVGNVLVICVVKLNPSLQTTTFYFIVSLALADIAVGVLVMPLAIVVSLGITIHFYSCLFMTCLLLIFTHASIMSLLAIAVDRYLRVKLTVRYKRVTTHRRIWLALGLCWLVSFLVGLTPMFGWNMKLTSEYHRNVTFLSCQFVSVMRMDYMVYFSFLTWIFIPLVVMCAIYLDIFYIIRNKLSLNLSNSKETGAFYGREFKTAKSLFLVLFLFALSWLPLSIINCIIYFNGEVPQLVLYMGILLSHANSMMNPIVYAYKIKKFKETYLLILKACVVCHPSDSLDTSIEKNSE
Nature of the series: Binding affinity towards human adenosine A3 receptor.

The target of series [9] is T2, Broad substrate specificity ATP-binding cassette transporter ABCG2. Nature of the series: Inhibition of human ABCG2 in human R5 cells assessed as inhibition of mitoxantrone efflux measured by flow cytometric analysis. It is filed as cell-based. The procedure, abridged:
as §2

Series [10] addresses T1, ABCG2. The experiment in a line: Activation of human ABCG2-mediated ATPase activity preincubated for 2 mins followed by ATP addition at 100 nM and measured after 20 mins by colorimetric assay relative to control. As to conditions: read-out: Activity. The procedure, abridged: as §1
The target in series [11] is T1, ABCG2. The experiment in a line: Inhibition of human ABCG2-mediated ATPase activity preincubated for 2 mins followed by ATP addition at 2.5 uM and measured after 20 mins by colorimetric assay relative to control. The essentials: as §1
Series [12] deals with T1, ABCG2. The experiment in a line: Activation of human ABCG2-mediated ATPase activity preincubated for 2 mins followed by ATP addition at 5 uM and measured after 20 mins by colorimetric assay relative to control. To be noted: read-out: Activity. The procedure, abridged:
as §1

Series [13] has as its target T1, ABCG2. Nature of the series: Activation of human ABCG2-mediated ATPase activity preincubated for 2 mins followed by ATP addition at 0.5 uM and measured after 20 mins by colorimetric assay relative to control. To be noted: read-out: Activity. The procedure, abridged: as §1
Series [14] addresses T2, Broad substrate specificity ATP-binding cassette transporter ABCG2. Nature of the series: Inhibition of human ABCG2-mediated ATPase activity preincubated for 2 mins followed by ATP addition and measured after 20 mins by colorimetric assay. The essentials: as §1

`CNC(=O)C12CC1[C@@H](n1cnc3c(NCc4cccc(-n5cc(-c6ccc(F)c(F)c6)nn5)c4)nc(C#Cc4ccc(C(F)(F)F)cc4)nc31)[C@H](O)[C@@H]2O` (single isomer, unassigned): the inhibition at 20 min, 10 µM in series [1] is 44.5%. Moreover, the activity at 20 min, 2.5 µM in series [2] is ≤ 30%.
Take `OCC12CC1[C@@H](n1cnc3c(NCc4cccc(-n5cc(-c6ccc(F)c(F)c6)nn5)c4)nc(C#Cc4ccc(F)c(F)c4)nc31)[C@H](O)[C@@H]2O` (single isomer, unassigned): in series [2], the activity at 20 min, 2.5 µM was ≤ 30%. Further, the activity at 20 min, 10 µM in series [3] is ≤ 30%.
`CNC(=O)C12CC1[C@@H](n1cnc3c(NC4CC4c4ccc(F)c(F)c4)nc(C#Cc4cccc(F)c4)nc31)[C@H](O)[C@@H]2O` (single isomer, unassigned): in series [4], the activity at 20 min, 2.5 µM stood at 111%. The inhibition at 10 µM in series [5] came out at 100%. Moreover, the activity at 20 min, 10 µM in series [6] was 46.7%. The compound further yielded an EC50 in series [7] of 16 nM.
`CCOC(=O)C12CC1[C@@H](n1ccc3c(NCCCc4ccc(OC)c(O)c4)nc(C#Cc4ccc(Cl)s4)nc31)[C@H](O)[C@@H]2O` (single isomer, unassigned): the inhibition at 10 µM in [5] is 109%. In addition, the Ki in series [8] was ≥ 99 nM. Further, in series [9], the IC50 was determined as 600 nM. In addition, the activity at 20 min, 0.1 µM in [10] turned out to be 74.2%. The compound further registered an EC50 in series [7] of 24.3 nM.
Take `CNC(=O)C12CC1[C@@H](n1cnc3c(NCc4cccc(-n5cc(-c6ccc(F)c(F)c6)nn5)c4)nc(C#Cc4cc(F)cc(F)c4)nc31)[C@H](O)[C@@H]2O` (single isomer, unassigned): the inhibition at 20 min, 10 µM in series [1] turned out to be 49.4%. Also, the inhibition at 20 min, 2.5 µM in series [11] was 44.7%.
For `CNC(=O)C12CC1[C@@H](n1cnc3c(C)nc(C#Cc4ccc(F)c(F)c4)nc31)[C@H](O)[C@@H]2O` (single isomer, unassigned), the activity at 20 min, 2.5 µM in [4] amounted to 49.6%. For the same compound, the Ki in series [8] was ≥ 99 nM. Moreover, the activity at 20 min, 10 µM in [6] is 72.6%.
Turning to `CNC(=O)C12CC1[C@@H](n1cnc3c(NCc4cccc(Cl)c4)nc(C#Cc4ccc(F)c(F)c4)nc31)[C@H](O)[C@@H]2O` (single isomer, unassigned), in series [5], the inhibition at 10 µM came out at 99.2%. Besides, in series [12], the activity at 20 min, 5 µM was 56.8%. Further, the activity at 20 min, 0.5 µM in series [13] was determined as 74.4%. The compound further yielded an EC50 in series [7] of 80 nM.
Turning to `CNC(=O)C12CC1[C@@H](n1cnc3c(NCc4cccc(Cl)c4)nc(C#Cc4ccc(F)cc4)nc31)[C@H](O)[C@@H]2O` (single isomer, unassigned), the activity at 20 min, 2.5 µM in series [4] came to 60.3%. The activity at 20 min, 10 µM in series [6] stood at 49.3%.
With `CNC(=O)C12CC1[C@@H](n1cnc3c(NCc4cccc(-n5cc(-c6ccc(F)c(F)c6)nn5)c4)nc(C#Cc4ccc(F)cc4F)nc31)[C@H](O)[C@@H]2O` (single isomer, unassigned), the inhibition at 20 min, 10 µM in series [1] came to 57.1%. Further, in series [2], the activity at 20 min, 2.5 µM was ≤ 30%.
On to `CNC(=O)C12CC1[C@@H](n1cnc3c(NCc4cccc(-n5cc(-c6ccc(F)c(F)c6)nn5)c4)nc(C#Cc4cc(F)c(F)c(F)c4)nc31)[C@H](O)[C@@H]2O` (single isomer, unassigned), for which the inhibition at 20 min, 10 µM in series [1] came out at 48.9%. In [14], this compound came in with an IC50 of 4010 nM. In addition, the inhibition at 10 µM in series [5] is 105%. Also, the inhibition at 20 min, 2.5 µM in series [11] turned out to be 38.9%.
